NPY-Y1 antag – antagonists of human neuropeptide Y receptor Y1; HEK293-CNG Y1 cells, membrane potential fluorescence; NPY at EC95, then isoproterenol; 200,000 compounds, 1% hits; inhibition, % at 3.6 µM; AID 1040;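 active = inhibition above the campaign mean inhibition of all tested compounds plus 3 SD, cut at about 20% in these data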;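 note: 0% = DMSO wells given NPY plus isoproterenol and 100% = isoproterenol alone without NPY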
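Material: HEK293 Y1/CNG channel cell line | Also added: NPY (25 nM), isoproterenol (1 µM), Ro 20-1724 (25 µM) | Compound: One concentration, 3.6 µM, in 0.4% DMSO | Schedule: 3 h dye uptake, 1 h room-temperature compound, 45 min post-isoproterenol | Signal: Membrane-potential fluorescent dye readout | Read-out: % inhibition of NPY effect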
NPY-Y2 PAM-ag – human NPY-Y2 potentiation or agonism, primary screen | cells expressing NPY-Y2, potentiator/agonist read-out | activation, % at 3.6 µM | 220,000 compounds, 0.45% hits | P49146; in the data active = activation above about 27%;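 note: cells stimulated with NPY near EC25 plus isoproterenol at EC100; 0% = vehicle plus submaximal agonist and 100% = vehicle plus saturating agonist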
Target sequence (P49146 whole entry, looked up): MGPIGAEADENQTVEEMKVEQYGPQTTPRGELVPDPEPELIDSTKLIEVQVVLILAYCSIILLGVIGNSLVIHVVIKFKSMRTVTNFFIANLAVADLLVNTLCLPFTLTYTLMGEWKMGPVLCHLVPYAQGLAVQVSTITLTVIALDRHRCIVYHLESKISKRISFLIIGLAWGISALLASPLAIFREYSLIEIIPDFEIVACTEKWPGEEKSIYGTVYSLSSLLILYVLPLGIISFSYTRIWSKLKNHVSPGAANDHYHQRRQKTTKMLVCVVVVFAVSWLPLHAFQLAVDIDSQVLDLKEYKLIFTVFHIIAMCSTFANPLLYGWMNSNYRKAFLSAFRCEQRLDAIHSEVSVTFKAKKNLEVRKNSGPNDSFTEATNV
RAM network inh – inhibitors of the yeast RAM network. S. cerevisiae dse1pr::URA3 reporter, 5-FOA growth OD615, 2 d; analog-sensitive cbk1-as2 kinase mutant strain. inhibition, % at 50 µM. 190,000 compounds, 1.8% hits;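 active = inhibition above a set limit, 3 SD over mean compound inhibition, cut at about 8.4% in these data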;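 note: 0% = DMSO-only wells with no growth and 100% = 10 µM 1-NA-PP1 full growth; inhibition rescues growth on 5-FOA so higher OD means more RAM inhibition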
NPY Y2 blocker – blocks the human neuropeptide Y Y2 receptor. NPY-Y2 expressing cells, antagonist mode. inhibition, % at 2.7 µM. 140,000 compounds, 0.99% hits; in the data active = inhibition above about 17%;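 note: 0% = vehicle with agonist challenge and 100% = reference antagonist with challenge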
NPY1 pot ag – potentiates or activates human NPY-Y1 receptor; 220,000 compounds, 0.37% hits; activation, % at 3.6 µM; AID 1304; P25929; NPY-Y1 expressing cells, potentiator/agonist activation; in the data active = activation above about 33%, passing the limit was not always enough;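 note: cells stimulated with NPY at EC10 then isoproterenol at EC100; 0% = low agonist plus stimulus and 100% = saturating agonist plus stimulus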
WT yeast gro inh – growth inhibition of WT yeast, mitochondrial fusion screen; mitochondrial fusion phenotypic screen, WT strain; inhibition, % at 10 µM; 190,000 compounds, 2.1% hits; in the data active = inhibition above about 58%; tested in S. cerevisiae
Numbers without * were called inactive; . = no result shown. Shown are actives, neighbours in structure and some others; about 4.9% of the full set was active somewhere.

SMILES | NPY-Y1 antag | NPY-Y2 PAM-ag | RAM network inh | NPY Y2 blocker | NPY1 pot ag | WT yeast gro inh
Cc1nn(Cc2ccccc2Cl)c(C)c1NC(=O)NC12CC3CC(CC(C3)C1)C2 | -1.1 | -17.4 | 2.8 | 1.5 | 29.6 | 72.6*
CC[n+]1c(/C=C/c2c[nH]c3ccccc23)ccc2cc(C)ccc21 | 5.0 | 1.9 | 0.4 | . | 4.2 | 76.5*
Cc1nc2ccccc2c2oc(C(=O)N3CCN(C4CCCCC4)CC3)cc12 | 1.3 | 3.0 | 1.7 | 6.0 | 4.5 | 1.5
Cc1c(N2C(=O)C(=O)/C(=C(/O)c3ccccc3)C2c2ccc(F)cc2)c(=O)n(-c2ccccc2)n1C (configuration not stated) | -2.4 | 6.1 | -0.5 | 8.7 | -19.5 | -4.6
CCCS(=O)(=O)c1c(S(=O)(=O)CCC)c2cc(CC)ccn2c1C(=O)OC | -4.0 | 0.8 | 0.3 | -2.6 | 4.4 | 70.3*
Cc1ccsc1C(=O)OCc1csc(-c2ccccc2)n1 | 10.9 | -16.4 | 2.3 | 4.8 | -39.1 | 67.0*
COc1ccc(NC(=S)Nc2cccc3cnccc23)cc1 | 4.6 | 7.6 | 1.6 | -1.0 | 0.0 | 0.0
c1ccc2c(N3CCCCC3)nc(N3CCOCC3)nc2c1 | 4.0 | -6.5 | 0.8 | . | -12.7 | 3.1
CC1C/C(=N\NC(=S)NCc2ccccc2)CC(C)(C)C1 (configuration not stated) | -0.2 | -6.1 | 0.6 | 4.4 | 5.3 | 64.2*
Cc1c[nH]c2cccc(OCC(O)CNC(C)(C)C)c12 (configuration not stated) | -18.3 | 104.0* | 1.1 | 0.4 | 108.8* | -0.3
Cc1cccc(N2CCN(C(=O)c3cc4c(C)nc5ccccc5c4o3)CC2)c1C | . | . | . | . | . | 66.9*
COCCNC(=O)CCCn1c(=O)c2cc(OC)c(OC)cc2n(CC(=O)Nc2ccccc2OC)c1=O | 21.3* | -5.7 | 2.9 | . | -5.0 | -4.8
Cn1c(Cc2cccs2)nnc1SCC(=O)N1CCCc2ccccc21 | 0.6 | -1.2 | 0.1 | 2.8 | 10.6 | -1.6
N#Cc1c(-c2ccccc2)cc(C2CC2)nc1SCC(=O)O | 4.7 | -4.9 | 4.6 | 2.8 | -26.0 | -22.6
CC(=O)Nc1ccc(-c2nnc(SCC(=O)NCc3ccco3)n2C)cc1 | -1.4 | -12.7 | 2.2 | 3.2 | -11.3 | -1.9
CCOC(=O)c1c(-c2cccs2)csc1NC(=O)c1ccncc1 | -4.6 | 6.1 | 9.6* | 2.2 | 5.3 | -4.4
CN(C[C@H](Cc1ccccc1)N(C[C@H](CC1CCCCC1)N(CCc1ccccc1)N=O)N=O)N=O | 1.3 | -5.8 | 4.9 | . | 4.4 | 9.1
CCOc1cc(-c2c(C#N)c(N)nc3c2CCc2ccccc2-3)ccc1O | 2.4 | 0.5 | 2.1 | 5.3 | -3.5 | 42.8
O=C(OC(C(=O)Nc1cc(Cl)cc(Cl)c1)c1ccccc1)C1=COCCO1 (configuration not stated) | 9.8 | 7.4 | 1.4 | 1.4 | -6.4 | 58.4*
CN1CCC(NC(=O)c2cccs2)CC1 | -0.1 | -8.9 | 0.8 | 2.0 | -15.7 | 3.8
CCNc1nc(CC)nc2c1oc1ccccc12 | 9.0 | 3.9 | -0.3 | 5.5 | -13.1 | 18.7
O=S(=O)(N1CCCCC1)n1c(Cc2ccccc2)nc2ccccc21 | 2.1 | 21.5 | 2.8 | 2.4 | 15.3 | 8.1
Cc1ccc(S(=O)(=O)Nc2ccc(NC(=O)c3cccs3)cc2)cc1 | 2.1 | 16.9 | 6.0 | . | -14.2 | -11.1
C=CCNC(=O)C(C#N)c1nc2ccccc2nc1N1CCCCCC1 (configuration not stated) | -3.6 | -11.0 | 9.0* | 5.1 | -3.6 | 8.1
C=C1C(=O)C=C2CN(C(=O)c3ccccc3)[C@@](Cc3ccc(F)cc3)(C(=O)OC)[C@@H]12 | 0.2 | -1.4 | 3.4 | 1.0 | -26.0 | 73.6*
SMILES | NPY-Y1 antag | NPY-Y2 PAM-ag | RAM network inh | NPY Y2 blocker | NPY1 pot ag | WT yeast gro inh
O=C1/C(=C\c2ccc(Br)o2)SC(=Nc2ccccc2)N1c1ccccc1 | -0.6 | 7.3 | 11.0* | -4.3 | 7.7 | 1.0
CCOC(=O)CSc1nc2ccc(N)cc2s1 | -8.2 | 34.2* | 2.2 | 2.3 | 55.8* | -14.3
O=C1/C(=C/c2cccs2)Cc2ccccc21 | -0.6 | 8.9 | 1.2 | 5.5 | 13.1 | 23.1
CS(=O)(=O)Nc1ccccc1C(=O)O | -6.1 | 6.3 | 1.5 | -1.0 | 10.8 | 13.9
NNC(=O)c1ccc(Cn2cc(Cl)cn2)cc1 | -1.2 | -16.5 | 0.8 | 1.5 | -15.9 | -7.5
O=C1CC(=C(c2ccccc2)c2ccccc2)C(=O)N1CCCCN1CCN(c2cccc(Cl)c2)CC1 | 16.1 | 1.3 | -1.1 | 7.8 | 11.1 | 41.2
Cc1ccc(-n2c(C)cc(/C=N/NC(=O)CN(c3ccc(C)cc3C)S(C)(=O)=O)c2C)cc1 | 2.2 | 8.4 | 0.1 | 2.7 | -10.0 | -7.2
CC12CC3CC(C)(C1)CC(CN)(C3)C2 | 16.9 | 33.8* | 0.1 | 16.4 | 37.0* | 3.5

Assay outcomes (PubChem BioAssay)
